Source: ChEMBL document CHEMBL1147217, “ent-Kaurane diterpenoids from croton tonkinensis inhibit LPS-induced NF-kappaB activation and NO production” (J Nat Prod, 2003)

Key:
[1] = (§1) Inhibition of LPS-induced NF-kappaB activation in mouse RAW264.7 cells after 24 hrs by SEAP reporter assay; assay type: cell-based; conditions: RAW264.7, 24 h
Method in brief: (§2)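 RAW264.7 cells carrying a reporter plasmid with eight κB copies driving SEAP; seeded 5 × 10^4 cells/well, 3 h at 37 °C, then test agent at various concentrations plus LPS (1 µg/mL) for 24 h. Supernatant heated 65 °C 5 min, mixed with SEAP buffer (diethanolamine, MgCl2, L-homoarginine) 10 min 37 °C, then p-nitrophenyl phosphate at 37 °C; A405. IC50 values; means ± SD of six independent experiments.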

RAW264.7 [2] = experiment: as §1; assay type: cell-based; method in brief: as §2
RAW264.7 [3] = experiment: Cytotoxicity against mouse RAW264.7 cells upto 3 uM by MTT assay; assay type: cell-based
RAW264.7 [4] = experiment: Inhibition of LPS-induced NO production in mouse RAW264.7 cells after 24 hrs by Griess method; assay type: functional, cell-based; conditions: RAW264.7, 24 h
Method in brief: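 RAW264.7 cells at 1 × 10^5 cells/well, 3 h incubation, then LPS (1 µg/mL) for 24 h with or without test agent. Supernatant nitrite measured as NO readout by Griess reaction (equal volume of 0.1% N-(1-naphthyl)ethylenediamine/1% sulfanilamide in 5% phosphoric acid); absorbance 570 nm. IC50 values; means ± SD of six independent experiments.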

| Structure (SMILES) | IC50 [1] [nM] | IC50 (RAW264.7 [4]) [nM] | Activity (RAW264.7 [2]) | Activity (RAW264.7 [3]) |
| --- | --- | --- | --- | --- |
| C=C1C(=O)[C@@]23[C@H](O)C[C@@H]4C(C)(C)CCC[C@@]4(C)[C@@H]2CC[C@@H]1[C@H]3O | 110 | 260 | Dose-dependent effect | Non-toxic |
| N=C(N)NN [PIMAGEDINE] |  | 4060 |  |  |
| C=C1C(=O)[C@@]23[C@H](O)C[C@@H]4C(C)(C)CC[C@@H](OC(C)=O)[C@@]4(C)[C@@H]2CC[C@@H]1[C@H]3O | 420 | 470 | Dose-dependent effect | Non-toxic |
| C=C1C(=O)O[C@@H]2C3O[C@]3(C)CC/C=C(\C)CC[C@@H]12 (some centres undefined) | 2340 | 2010 |  |  |

Now from value to compound, other results behind:

| IC50 [1] [nM] | IC50 (RAW264.7 [4]) [nM] | Structure (SMILES) | Activity (RAW264.7 [2]) | Activity (RAW264.7 [3]) |
| --- | --- | --- | --- | --- |
| 100 | 210 | C=C1C(=O)[C@]23C[C@H]1CC[C@H]2[C@]1(C)CCC[C@](C)(COC(C)=O)[C@H]1C[C@H]3O | Dose-dependent effect | Non-toxic |
| 70 | 150 | C=C1C(=O)[C@@]23[C@H](O)C[C@@H]4[C@@](C)(COC(C)=O)CCC[C@@]4(C)[C@@H]2CC[C@@H]1[C@H]3O | Dose-dependent effect | Non-toxic |
